MsrA inh = inhibitors of bovine MsrA | 360,000 compounds, 0.75% hits | AID 651718 | purified bovine MsrA, absorbance read-out | inhibition, % at 15.5 µM; in the data active = inhibition above about 4.5%
PKA-R1A activ = activates the PKA-R1A holoenzyme complex | P00514+P68181 | PKA-R1A dissociation, Cy5-IP20 fluorescence polarization; scaled: DMSO 0%, 113 µM cGMP 100% | activation, % at 11.4 µM | 340,000 compounds, 0.083% hits | AID 504707;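 active = percent activation above the mean of all tested compounds plus 3 SD, cut at about 19% in these data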;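 note: higher means more PKAc released from R1A so a rise in polarization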
IMP-1 inhibitor = blocks Pseudomonas aeruginosa IMP-1 metallo-beta-lactamase; inhibition, % at 5.6 µM; AID 1556; purified IMP-1, nitrocefin hydrolysis, epi-absorbance fluorescence; 290,000 compounds, 0.45% hits;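 active = inhibition above the mean plus 3 SD of all compounds in the same screening run, cut at about 4.5% in these data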
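System: purified IMP-1 / Input: IMP-1 dispensed at 0.2 nM / Medium: 50 mM HEPES pH 7.1, 50 µM ZnSO4, 0.05% Brij 35 / Timing: 15 min enzyme–compound preincubation, then 25 min nitrocefin reaction, 25 °C / Technique: plate fluorescence quenching by hydrolysis product, ex 480/em 530 nm / Repeats: singlicate testing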
MsrA act = activates bovine MsrA enzyme | purified bovine MsrA, absorbance read-out | AID 602163 | 360,000 compounds, 0.3% hits | activation, % at 10.6 µM; in the data active = activation above about 7.5%
PKA-R2B activ = activators of human PKA-R2B complex. 340,000 compounds, 0.079% hits. PKA-R2B holoenzyme dissociation, Cy5-IP20 fluorescence polarization; R2B truncated from residue 108, S112A mutant; 0% DMSO only, 100% 113 µM cGMP. activation, % at 11.4 µM;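 active = activation above a cutoff set at the mean over all compounds plus 3 SD, cut at about 18% in these data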;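 note: higher means more holoenzyme dissociation and a rise in polarization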
Target sequence (P31323 whole entry, looked up, other chains not shown, the tested form may be a part): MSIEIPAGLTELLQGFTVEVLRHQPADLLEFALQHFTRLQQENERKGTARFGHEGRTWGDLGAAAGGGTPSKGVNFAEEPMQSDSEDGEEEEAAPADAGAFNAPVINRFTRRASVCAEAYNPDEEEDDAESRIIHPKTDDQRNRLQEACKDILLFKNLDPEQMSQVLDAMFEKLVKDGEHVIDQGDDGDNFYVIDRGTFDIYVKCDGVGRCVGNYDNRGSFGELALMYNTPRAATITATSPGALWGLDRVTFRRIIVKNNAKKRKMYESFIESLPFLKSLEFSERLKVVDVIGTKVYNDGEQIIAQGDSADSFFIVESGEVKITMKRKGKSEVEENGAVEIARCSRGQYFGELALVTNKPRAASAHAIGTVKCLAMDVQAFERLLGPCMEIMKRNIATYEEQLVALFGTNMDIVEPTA
VIM-2 inhibitor = blocks Pseudomonas aeruginosa VIM-2 metallo-beta-lactamase. AID 1527. inhibition, % at 5.6 µM. 290,000 compounds, 0.89% hits. purified VIM-2, nitrocefin hydrolysis, epi-absorbance fluorescence;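 active = inhibition above the mean of all tested compounds plus 3 SD, cutoff set per screening run, cut at about 7.5% in these data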;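 note: red hydrolysis product quenches plate fluorescence so inhibitors raise well fluorescence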
Hits are given with their value; i = inactive; nt = no result shown. Shown are actives, neighbours in structure and some others; about 2.1% of the full set was active somewhere.

SMILES	MsrA inh	PKA-R1A activ	IMP-1 inhibitor	MsrA act	PKA-R2B activ	VIM-2 inhibitor
O=C(COC(=O)c1cc(=O)[nH]c2ccccc12)NC1CCCCCCC1	i	i	i	i	i	i
COC(=O)c1cc(=O)n(Cc2ccco2)c(=Nc2ccccc2)s1	i	nt	nt	nt	nt	nt
C/C=C1\NC(=O)[C@H](C)NC(=O)[C@@H](NC(=O)[C@@H](Cc2ccc(O)cc2)NC(=O)[C@@H](NC(=O)/C(C)=C/C)C(C)C)[C@@H](C)OC(=O)[C@H](CCCCc2ccc(O)cc2)NC(=O)[C@@H](CCC(=O)OC)NC1=O	i	nt	nt	i	nt	nt
Cc1cc(C(=O)N/N=C/c2ccc[nH]2)no1	i	i	i	i	i	i
CN1CCN(C(=O)/C(=C/c2ccc(F)cc2)NC(=O)c2ccccc2)CC1	i	i	i	i	i	i
N=C1C(c2nc(-c3ccc(Cl)cc3)cs2)=C(O)CN1CCCN1CCOCC1	i	i	i	i	i	13.9
O=C(O)C1=CC[C@@H](c2ccc(Cl)cc2)N(S(=O)(=O)c2ccc(Cl)cc2)[C@H]1c1ccc(Br)cc1	i	i	nt	i	i	nt
CSc1nc2sc3c(c2c2nncn12)CCC3	i	i	i	i	i	11
On1c(-c2ccccc2)nc2ccc(Cl)cc21	i	i	5.2	i	i	i
COC(=O)C1=C(C)N(c2ccc(OC)cc2)C(C)=C(C(=O)OC)C1c1ccccc1	i	i	i	i	i	i
O=C(N/N=C/c1cccc([N+](=O)[O-])c1)c1cccs1	i	i	i	i	i	i
C[C@H](CO)N1C[C@H](C)[C@H](CN(C)C(=O)C2CCCCC2)OCc2cnnn2CCCC1=O	i	nt	nt	nt	nt	nt
Cc1ccc(CSc2ncnc3c2cnn3Cc2ccccc2)cc1	i	i	6.7	i	i	i
C=CCN=C(NC#N)SCC(=O)NC(C)(C)C	i	i	5.4	i	i	i
CCOC(=O)Cc1cc(=O)[nH]n(-c2ccccc2)c1=O	i	i	nt	i	i	nt
COCCNC(=S)N/N=C/c1ccc2c(c1)OCCO2	i	i	i	i	i	i
Cc1ccccc1S(=O)(=O)N(C)C[C@H]1OCc2cnnn2CCCC(=O)N([C@H](C)CO)C[C@@H]1C	i	nt	nt	nt	nt	nt
COc1ccc(CCn2c(=N)c(C(=O)NC3CCCC3)cc3c(=O)n4ccccc4nc32)cc1OC	i	i	i	i	i	10.1
Cc1ccc2nc(CN(C)C(=O)[C@@H](Cc3ccccc3)NC(=O)[C@H]3O[C@@H](n4cnc(C(N)=O)n4)[C@H](O)[C@@H]3O)[nH]c2c1	i	nt	nt	nt	nt	nt
CCN(CC)c1ccc(/C=C/C(=O)C2C(=O)C=C(C)OC2=O)cc1 (stereo unspecified)	i	i	7.4	i	i	i
O=C(NN1C(=O)/C(=C/c2ccc(O)c([N+](=O)[O-])c2)SC1=S)c1ccccc1Cl	i	i	6.0	i	i	i
CC(=O)Oc1ccc2nc(-c3ccco3)oc(=O)c2c1	i	i	i	i	i	i
COC(=O)C1=CC(=O)N2CCN=C2S1	i	nt	nt	nt	nt	nt
Nc1nc2c(ncn2[C@@H]2O[C@H](C(=O)NCCCc3ccccc3)[C@@H](O)[C@H]2O)c(=O)[nH]1	i	nt	nt	nt	nt	nt
O=C(CN1CCN(CCN2C(=O)c3cccc4cccc(c34)C2=O)CC1)c1ccc(Cl)cc1	nt	nt	i	nt	nt	i
SMILES	MsrA inh	PKA-R1A activ	IMP-1 inhibitor	MsrA act	PKA-R2B activ	VIM-2 inhibitor
CC(C)(O)CN(C(=O)c1ccccc1)C1CCCCC1	i	i	nt	i	i	nt
O=C(CSc1n[nH]c(-c2ccccn2)n1)Nc1ccccc1F	i	i	i	i	i	9.6
C[C@@H]1CN([C@@H](C)CO)C(=O)c2cc(C#CC(C)(C)O)cnc2O[C@@H]1CN(C)C(=O)c1ccccc1F	i	i	nt	i	i	nt
COc1c(O)c(=O)n2c3ccccc3c3ccnc1c32	i	i	nt	i	i	nt
O=C(CN1C(=O)/C(=C/c2ccco2)SC1=S)NC1CCS(=O)(=O)C1 (stereo unspecified)	i	i	5.6	i	i	i
CCNC(=O)c1c(NC(=O)c2cc(-c3cc(C)cc(C)c3O)n[nH]2)sc2c1CCCC2	i	i	nt	i	i	nt
CCCCCCCCN1C(=O)[C@H](CC(=O)N2CCCC2)C[C@@]2(C(=O)OC)CC(C)(C)CC=C12	i	nt	nt	nt	nt	nt
ON=C1c2cc(OCCN3CCCCC3)ccc2-c2ccc(OCCN3CCCCC3)cc21	nt	i	5.6	i	i	i
CC(=O)Nc1ccc(S(=O)(=O)C(C#N)c2nc3ccccc3nc2NCCCO)cc1 (stereo unspecified)	4.6	i	i	i	i	i
COc1ccc2cc([C@H](C)C(=O)N(C)Cc3ccccc3N3CCCC3)ccc2c1	i	i	i	i	i	7.8
Cc1cc(NC(=O)c2ccc3c(c2)OCO3)no1	i	i	4.7	i	i	i
N#C/C(=C\N1CCN(Cc2ccc3c(c2)OCO3)CC1)c1nc2ccccc2s1	i	i	i	i	i	i
C=CCn1c(SCC(=O)Nc2sccc2C(N)=O)nc2ccc(Cl)cc2c1=O	i	i	i	i	i	i
Cc1ccc(C)c(-n2sc3ccc(F)cc3c2=O)c1	i	i	nt	13	i	nt
CC1CCCN(C(=O)Nc2ccc([N+](=O)[O-])cc2)C1 (stereo unspecified)	i	nt	nt	nt	nt	nt
CC(=O)c1sc(NC(=O)C2CCN(C(=O)c3ccc(F)cc3)CC2)nc1-c1ccccc1	i	i	nt	i	i	nt
COc1ccc(/C=N/Nc2nc3ccccc3o2)cc1O	i	i	i	i	i	i
CC1(C)Cc2c(sc(NC(=O)COc3cccc4ccccc34)c2C#N)C(C)(C)N1	i	i	19.4	i	i	i
CSc1scc2c1-c1nc(SCC(=O)C(C)(C)C)ncc1CC2	i	i	9.8	i	i	i
CCn1c(=O)c2cc(C(=O)N3CCN(C)CC3)sc2c2ccccc21	i	i	i	i	i	9.0
CS(=O)(=O)c1ccc2nc(NC(=O)c3ccc(Cn4cc(Br)cn4)o3)sc2c1	5.4	i	i	i	i	i
CCOC(=O)C(=CNc1cc(Cl)c(-c2ccco2)c(Cl)c1)C(=O)OCC	i	i	6.1	i	i	i
CCCN(CCC)Cc1cc(=O)oc2ccccc12	i	nt	nt	nt	nt	nt
Cc1cc(N2CCN(c3ccccn3)CC2)n2nc(C)nc2n1	i	i	i	i	i	10
O=C(NCc1ccccn1)c1ccc2nc(C3CCCCC3)oc2c1	i	i	i	i	i	i
SMILES	MsrA inh	PKA-R1A activ	IMP-1 inhibitor	MsrA act	PKA-R2B activ	VIM-2 inhibitor
Cc1ccc(S(=O)(=O)NCc2ccccc2)cc1C(=O)N1CCN(S(=O)(=O)c2ccccc2F)CC1	i	i	nt	i	i	nt
COc1ccc(C(C)=O)cc1CC(=O)NCCCn1ccnc1	i	i	4.8	i	i	i
COCc1cc(Sc2cccc(Cl)c2Cl)nc(-c2ccccc2)n1	i	i	i	23	i	i
COc1ccc(-c2ccc(C(=S)N3CCN(C(C)=O)CC3)o2)cc1	i	i	8.5	i	i	i
Nc1ccc(-c2nc3ccccc3o2)cc1	i	i	i	i	i	i
COc1ccc(NS(=O)(=O)c2cccc(C(=O)NN=Cc3ccc(OC)cc3OC)c2)cc1	i	i	nt	i	i	nt
CCN1/C(=C/c2ccc3cc(C)ccc3[n+]2C)Sc2ccc3sccc3c21	i	i	18	i	i	i
COc1ccc(C(=O)Nc2ccc3c(c2)C(=O)c2ccccc2C3=O)cc1OC	i	i	i	i	i	i
O=C(C1=C(O)C(=O)N(CCc2ccccc2)C1c1cccnc1)c1ccco1 (stereo unspecified)	i	i	5.9	i	i	i
O=C1C=C(N2CCN(c3ccccn3)CC2)C(=O)c2c(O)ccc(O)c21	i	i	nt	i	i	nt
COc1ccc(C2=CSC3=NCCN23)cc1OC	i	i	i	i	i	9.0

Screens: PubChem, The Scripps Research Institute Molecular Screening Center
